# PKD1 kinase inh: PKD1 (human) kinase inhibition; inhibition, % (concentration not given with the values); Q15139; 200,000 compounds, 0.056% hits; AID 797; PKD1 kinase fluorescence polarization assay; in the data active means inhibition above about 50%
# Target sequence (Q15139 whole entry, looked up): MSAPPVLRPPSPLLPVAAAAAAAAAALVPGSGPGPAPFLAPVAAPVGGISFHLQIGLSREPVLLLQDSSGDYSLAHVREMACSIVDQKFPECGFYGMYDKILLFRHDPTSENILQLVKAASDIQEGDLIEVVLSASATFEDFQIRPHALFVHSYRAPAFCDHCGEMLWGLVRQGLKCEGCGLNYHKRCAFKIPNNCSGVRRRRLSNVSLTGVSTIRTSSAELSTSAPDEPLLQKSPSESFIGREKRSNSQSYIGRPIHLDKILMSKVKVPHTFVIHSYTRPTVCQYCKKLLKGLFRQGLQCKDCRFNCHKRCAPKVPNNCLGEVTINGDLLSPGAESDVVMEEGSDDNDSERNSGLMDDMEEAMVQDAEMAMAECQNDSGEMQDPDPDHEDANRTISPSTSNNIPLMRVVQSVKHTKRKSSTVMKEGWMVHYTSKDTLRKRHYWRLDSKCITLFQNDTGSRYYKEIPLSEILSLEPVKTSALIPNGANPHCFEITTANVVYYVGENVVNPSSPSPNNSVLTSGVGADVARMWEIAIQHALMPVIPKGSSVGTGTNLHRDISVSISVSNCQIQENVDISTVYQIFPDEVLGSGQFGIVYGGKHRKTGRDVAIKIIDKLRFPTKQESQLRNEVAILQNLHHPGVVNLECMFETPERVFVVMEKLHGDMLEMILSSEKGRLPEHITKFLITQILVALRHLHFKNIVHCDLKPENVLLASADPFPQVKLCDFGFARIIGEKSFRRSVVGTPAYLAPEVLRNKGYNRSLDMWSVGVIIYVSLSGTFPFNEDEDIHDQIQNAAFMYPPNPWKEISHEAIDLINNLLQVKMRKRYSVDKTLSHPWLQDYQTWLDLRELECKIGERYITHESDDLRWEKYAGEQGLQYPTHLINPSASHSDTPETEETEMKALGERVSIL
# ROMK primary: human ROMK K+ channel modulation, primary screen; 130,000 compounds, 2% hits; AID 1918; Tet-inducible ROMK, thallium flux fluorescence; actives lie on both sides; P48048; B-score at 10 µM;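 active means signal ratio slope over the read window, or its plate-corrected B-score, at least 3 SD from the plate mean, either direction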;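 further: B-score of the F/F0 ratio slope over 7 to 12 s after thallium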
# Redox H2O2 prof: compounds producing H2O2 with reducing agent – biochemical, NIH compound library profiling, artefact control for MLSCN library redox annotation, primary screen; DTT-dependent redox cycling H2O2, phenol red/HRP absorbance; 100% = 100 µM peroxide control, 0% = buffer; activation, % at 10 µM; 200,000 compounds, 0.03% hits;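 active means activation of at least 50% relative to the plate's high and low controls in the primary single-dose screen; inactive means activation below 50%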;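 further: compound incubated with DTT at 0.8 mM final as the reducing agent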
# Mdm2 ligase inh: blocks human Mdm2 ubiquitin ligase activity. 210,000 compounds, 0.11% hits. signal enhancement, % at 5 µM. Q00987. cell-based MDM2 ubiquitination luciferase reporter, 2 h; 0 = plate control, 100 = twice control, blank-subtracted;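 active means signal enhancement of 30% or more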;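 further: luminescence tracks abundance of the self-degrading MDM2-luciferase fusion protein; higher signal means inhibition of MDM2 E3 ligase activity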
#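 Timing – 2 h compound exposure at 37 °C · Assay system – mammalian cells stably expressing self-ubiquitinating, self-degrading MDM2 E3–luciferase fusion · Amount – 2000 cells seeded into each well · Measure – % luminescence enhancement versus blank-corrected plate control mean · Measured by – SteadyLite luminescence, 15 min reagent step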
# p97 inhibitor: inhibitors of human p97 ATPase; recombinant p97 ATPase, Kinase-Glo ATP luminescence, 3 h; 220,000 compounds, 0.42% hits; P55072; inhibition, % at 8 µM; in the data active means inhibition above about 15%
# KCC2 mod: modulators of human KCC2 chloride dependent transport. Q9H2X9. KCC2 cells, thallium flux FluoZin-2 fluorescence. B-score of Tl+ flux slope (higher = more flux/activation; lower = inhibition) at 10 µM. 190,000 compounds, 2.2% hits;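 active means thallium flux slope and its plate-corrected score both differing from the plate sample mean at a set confidence after two filtering rounds, in either direction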;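 further: slope of fluorescence scaled to starting intensity during 10 to 20 s after thallium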
# Hits are given with their value; n = inactive; x = not tested or not shown. Hits are enriched below; roughly 3.4% of the tested compounds scored in any of these assays.
SMILES,PKD1 kinase inh,ROMK primary,Redox H2O2 prof,Mdm2 ligase inh,p97 inhibitor,KCC2 mod
CCOC(=O)c1c(C)[nH]c(=S)c(C#N)c1-c1ccc(OC)cc1,n,n,n,n,n,n
CCOC(=O)c1c(N)c2cc([N+](=O)[O-])ccc2n1C,x,x,x,n,n,n
Cn1cnnc1SCC(=O)Nc1cccc(S(=O)(=O)N2CCOCC2)c1,n,n,n,n,n,n
Cc1sc2ncnc(N3CCN(CCOc4ccc(Cl)cc4)CC3)c2c1C,n,n,n,n,n,x
CCc1ccc(Nc2nc3ccccc3c(=O)s2)cc1,n,n,n,n,n,7.5
CCCCN(CCCC)C(=S)N/N=C/c1c(C)[nH]n(-c2ccccc2)c1=O,n,x,n,n,n,23
O=[N+]([O-])c1ccc(O)c(/C=N/NC(=S)Nc2ccc(Cl)cc2Cl)c1,x,2.9,x,n,n,9.2
COc1ccccc1NC(=O)N(Cc1cc2cc(OC)c(OC)cc2[nH]c1=O)CC1CCCO1 (centres undefined),n,n,n,n,n,-3.3
CC(C)n1c(Nc2ccccc2)nc2ccccc21,n,-3.2,n,n,n,n
Cc1c(NC(=S)NC(=O)c2ccco2)cccc1-c1nc2ncccc2o1,n,n,n,n,n,13
Cc1sc2nc(COC(=O)c3ccc(N4CCCC(C)C4)c([N+](=O)[O-])c3)[nH]c(=O)c2c1C (centres undefined),n,n,n,n,n,n
O=c1c2cc(Cl)ccc2[nH]c(=S)n1Cc1cccs1,n,n,n,n,n,19
NC(=O)CSc1nc2scc(-c3ccco3)c2c(=O)n1-c1ccccc1,n,x,n,n,15,n
CCn1c(O)c(N=Nc2ccc3ccccc3n2)c2ccccc21,x,x,x,n,n,n
Cc1cccc(NC(=O)Cc2noc3ccccc23)c1,n,n,n,n,n,n
CCn1cc(C(=O)NCc2ccccc2OC)c(=O)c2cc(S(=O)(=O)N(C)C)ccc21,n,x,n,36.8,n,n
COc1ccc2[nH]c(CN3CCN(CC(C)C)C(CCO)C3)c(C)c2c1 (centres undefined),n,n,n,n,n,n
O=C(CSc1ccncc1)Nc1ccc2ccccc2c1,71,n,n,n,n,n
O=S(=O)(C/C(=C/CO)S(=O)(=O)c1ccccc1)c1ccccc1,n,-8.17,n,n,n,x
O=C(NCCc1ccccc1)C1CCN(C2CCN(Cc3ccc(CO)o3)CC2)CC1,n,x,n,38,n,n
CN(CC(=O)NCc1ccccn1)S(=O)(=O)c1ccc(Br)cc1,n,n,n,n,n,n
Cc1c(Cl)cccc1-n1c(SCC(=O)NCc2ccccc2Cl)nnc1-c1ccncc1,n,x,n,n,n,n
O=C(Cc1coc(-c2ccc(F)cc2)n1)NCc1ccccc1,n,n,n,n,n,-2.6
COC(=O)/C=C1\C(=O)N(c2nc3ccc(OC)cc3s2)C(=S)N1c1ccc(F)cc1,n,x,n,n,n,x
O=C(NCCc1nc2ccccc2[nH]1)/C(=C/c1ccco1)NC(=O)c1ccc(Br)o1,n,n,n,n,n,n
SMILES,PKD1 kinase inh,ROMK primary,Redox H2O2 prof,Mdm2 ligase inh,p97 inhibitor,KCC2 mod
Cc1ccc(C(=O)CN(Cc2ccccc2)C2=NCCS2)cc1,n,x,n,n,n,n
c1ccc(Cn2ncc3c(N4CCCCC4)ncnc32)cc1,n,x,n,n,n,-4.08
O=C(Nc1ccc(N2CCOCC2)cc1)C1CC(O)CN1S(=O)(=O)c1ccc(Cl)cc1 (centres undefined),n,n,n,n,n,n
Cc1c(NS(=O)(=O)c2ccc3c(c2)OCCO3)cccc1-c1nc2cccnc2s1,n,x,n,n,n,n
CCOC(=O)c1c(C)oc2c1c(C=NCC1CCCO1)c(O)c1ccccc12 (centres undefined),n,n,n,n,n,x
O=C(c1cnc2n(c1=O)CCS2)N(C1CCCCC1)C1CCCCC1,n,x,n,n,n,n
O=C(NCc1ccc2c(c1)OCO2)c1cccc(N2CCCC2=O)c1,n,n,n,n,n,n
Cc1cc(=O)[nH]c(SCC(=O)Nc2ccc(C(=O)O)cc2)n1,n,n,n,n,n,n
COc1ccccc1N1CCN(Cc2cc(Br)c(O)c3ncccc23)CC1,n,x,n,n,n,7.2
O=C1CN(C(=O)CNC(=O)c2ccccc2Cl)c2ccccc2N1,n,n,n,n,n,n
COCCSc1ccccc1C(=O)N1CCCC(C)C1 (centres undefined),n,n,n,n,n,n
CC(=O)c1sc(-c2ccccc2)cc1NS(=O)(=O)c1ccc(C)cc1,x,2.7,x,n,n,30
CCN(C(=S)NC(=O)c1ccccc1Br)C1CCCCC1,n,6.9,n,n,n,63
CN1C/C(=C/c2cccnc2)C(=O)/C(=C/c2cccnc2)C1,n,-3.5,n,x,n,n
C=CCN1C(=O)N/C(=C/c2ccc(N3CCOCC3)o2)C1=O,n,-3.8,n,n,n,n
CCNc1c([N+](=O)[O-])ncn1C,n,n,n,n,n,x
O=C(CSc1nnc(-c2cccnc2)n1C1CCCCC1)NC1CCCCC1,n,n,n,36,n,n
C#Cc1ccc([C@@H]2C=C(C(=O)N3CCN(Cc4ccccc4)CC3)O[C@H](OCC)[C@H]2CCCO)cc1,n,x,n,x,n,-3.8
COc1ccc(Cl)cc1NC(=O)c1c(-c2ccccc2)noc1C,n,n,n,n,n,n
CCOC(=O)c1c(C)c(C(=O)Nc2cc(F)ccc2F)c(C)n1C,n,x,n,n,n,n
COC(=O)c1cccc(NC(=O)CSc2nc3cccnc3n2C)c1,n,-3.4,n,n,n,x
CCN(CC)c1ccc(/C=C2\C(=O)c3ccc(C(=O)O)cc3C2=O)cc1,n,x,n,79,n,n
COc1ccc(C2CC(c3c(-c4ccccc4)c4cc(Cl)ccc4[nH]c3=O)=NN2S(C)(=O)=O)cc1 (centres undefined),n,n,n,n,n,n
O=C(Nc1nc2ccc(Cl)cc2s1)c1ccc(Br)o1,n,x,n,n,n,n
CC(=O)Oc1cccc(C(=O)Nc2c[nH]c(=O)[nH]c2=O)c1,n,n,n,n,n,n
SMILES,PKD1 kinase inh,ROMK primary,Redox H2O2 prof,Mdm2 ligase inh,p97 inhibitor,KCC2 mod
Cc1nc(C)c(C(=O)Nc2ccc(Oc3ccccc3)cc2)o1,n,n,n,n,n,-4.01
CCC(=O)N1CCN(c2ccccc2NC(=O)COc2cccc(C)c2)CC1,n,x,n,n,n,13
O=[N+]([O-])c1ccc(/C=N/N=C/c2ccc([N+](=O)[O-])o2)o1,n,n,n,77,n,n
O=c1oc2ccc3ccccc3c2cc1-c1nnc(-c2ccccc2)o1,n,n,n,n,n,n
CC(CC(=O)Nc1ncc([N+](=O)[O-])s1)c1ccccc1 (centres undefined),n,-4.4,n,n,n,x
Cc1ccc(C(C#N)c2ccc(Cl)nn2)cc1 (centres undefined),n,n,n,n,n,n
